The test system of assay [1] is Mycobacterium tuberculosis. Put plainly: Antimycobacterial activity against Mycobacterium tuberculosis H37Rv ATCC 27294 after 21 days by agar proportion method. The assay is classed as functional. As to conditions: 504 h. In outline: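 Agar proportion method on Middlebrook 7H10 with glycerol and OADC, compounds added from DMSO solutions at […]. H37Rv was grown in 7H9 broth at 37 °C for 4–7 days and adjusted to McFarland no. 1. The 10^-2 and 10^-4 dilutions were the inocula. MIC was read after 21 days at 37 °C under 5–7% CO₂.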

The nature of assay [2]: Antagonist activity at calcium channel in guinea pig ileum assessed as inhibition of KCl-induced contraction of ileal longitudinal smooth muscle pretreated 15 mins before KCl challenge. The assay is classed as functional, tissue-based. As to conditions: Cavia porcellus.

pIC50: −log10 of the molar value. Converted amounts (≈) assume the structure as drawn.

In general, MIC refers to the lowest concentration that inhibits growth of the organism. Low values mean inhibition by little substance, high ones a need for much substance. In general, pIC50 refers to −log10 of the IC50, conventionally taken in molar units. Consider `CCN(CC)C(=O)C1=C(C)NC(C)=C(C(=O)OCCCCCc2ccccc2)C1c1ncc([N+](=O)[O-])n1C` (stereo not drawn), for which inhibition of growth in assay [1] (MIC) required 2 µM (≈ 1.05 µg/mL). For the same compound, the pIC50 in assay [2] was 4.62. `CCCCOC(=O)C1=C(C)NC(C)=C(C(=O)N(CC)CC)C1c1ncc([N+](=O)[O-])n1C` (stereo not drawn) displayed a minimal inhibitory concentration (MIC) in assay [1] of 1 µM (≈ 0.434 µg/mL). In addition, the negative logarithm of the IC50 (pIC50) in assay [2] is 5.07. `CCN(CC)C(=O)C1=C(C)NC(C)=C(C(=O)OCc2ccccc2)C1c1ncc([N+](=O)[O-])n1C` (stereo not drawn) came in with an MIC in assay [1] of 1 µM (≈ 0.468 µg/mL). Besides, the pIC50 in assay [2] is 5.38.

In turn, `CCN(CC)C(=O)C1=C(C)NC(C)=C(C(=O)OCCCc2ccccc2)C1c1ncc([N+](=O)[O-])n1C` (stereo not drawn) came in with an MIC in assay [1] of 1 µM (≈ 0.496 µg/mL). The negative-log IC50 (pIC50) in assay [2] was 5.57. On to `CCCOC(=O)C1=C(C)NC(C)=C(C(=O)N(CC)CC)C1c1ncc([N+](=O)[O-])n1C` (stereo not drawn), for which the lowest concentration to inhibit growth in assay [1] (MIC) was 2 µM (≈ 0.839 µg/mL). The pIC50 in assay [2] is 4.92. As for `CCN(CC)C(=O)C1=C(C)NC(C)=C(C(=O)OC)C1c1ncc([N+](=O)[O-])n1C` (stereo not drawn), the minimal inhibitory concentration (MIC) in assay [1] is over 500 µM. In addition, in assay [2], the pIC50 is 4.49. Consider `CCN(CC)C(=O)C1=C(C)NC(C)=C(C(=O)OC(C)C)C1c1ncc([N+](=O)[O-])n1C` (stereo not drawn), for which the MIC in assay [1] was over 500 µM. In addition, the pIC50 in assay [2] was 4.73. For the compound `CCN(CC)C(=O)C1=C(C)NC(C)=C(C(=O)OCCc2ccccc2)C1c1ncc([N+](=O)[O-])n1C` (stereo not drawn), in assay [1], the minimum inhibitory concentration (MIC) was found to be 1 µM (≈ 0.482 µg/mL). Moreover, the pIC50 in assay [2] is 5.62.

Compound `CCN(CC)C(=O)C1=C(C)NC(C)=C(C(=O)OCCCCc2ccccc2)C1c1ncc([N+](=O)[O-])n1C` (stereo not drawn) showed a minimal inhibitory concentration (MIC) in assay [1] of 2 µM (≈ 1.02 µg/mL). In addition, the negative logarithm of the IC50 (pIC50) in assay [2] is 5.46. As for `CCOC(=O)C1=C(C)NC(C)=C(C(=O)N(CC)CC)C1c1ncc([N+](=O)[O-])n1C` (stereo not drawn), 250 µM (≈ 101 µg/mL) was the least that counted as inhibitory in assay [1] (MIC). For the same compound, the pIC50 in assay [2] is 4.53. In turn, `NNC(=O)c1ccncc1` [ISONIAZID] came in with an MIC in assay [1] of 1 µM (≈ 0.137 µg/mL).

In the case of `COC(=O)C1=C(C)NC(C)=C(C(=O)OC)C1c1ccccc1[N+](=O)[O-]` [NIFEDIPINE], the negative logarithm of the IC50 (pIC50) in assay [2] is 8.97. In turn, `CO[C@H]1/C=C/O[C@@]2(C)Oc3c(C)c(O)c4c(O)c(c(/C=N/N5CCN(C)CC5)c(O)c4c3C2=O)NC(=O)/C(C)=C\C=C\[C@H](C)[C@H](O)[C@@H](C)[C@@H](O)[C@@H](C)[C@H](OC(C)=O)[C@@H]1C` [RIFAMPIN] yielded an MIC in assay [1] of 1 µM (≈ 0.823 µg/mL).

Source of the values: ChEMBL document CHEMBL1152702, “Synthesis and biological evaluation of some new 1,4-dihydropyridines containing different ester substitute and diethyl carbamoyl group as anti-tubercular agents” (Bioorg Med Chem, 2009).
